Reference: ChEMBL document CHEMBL3352237, “Synthesis and biological evaluation of novel peptide BF2 as an antibacterial agent against clinical isolates of vancomycin-resistant enterococci” (J Med Chem, 2014)
Converted amounts (≈) assume the structure as drawn.

Tests used:
Type in all cases: functional
[1] = tested on: Enterococcus faecium; test: Antibacterial activity against vancomycin-resistant Enterococcus faecium clinical isolate 30/48 after overnight incubation by two-fold serial dilution method
[2] = tested on: Enterococcus faecium; test: Antibacterial activity against vancomycin-resistant Enterococcus faecium clinical isolate 27/221 after overnight incubation by two-fold serial dilution method
[3] = tested on: Enterococcus; test: Antibacterial activity against vancomycin-resistant Enterococcus ATCC 51299 after overnight incubation by two-fold serial dilution method
[4] = tested on: Enterococcus faecium; test: Antibacterial activity against vancomycin-resistant Enterococcus faecium clinical isolate 16475 after overnight incubation by two-fold serial dilution method
[5] = tested on: Enterococcus faecium; test: Antibacterial activity against vancomycin-resistant Enterococcus faecium clinical isolate 17301 after overnight incubation by two-fold serial dilution method
[6] = tested on: Enterococcus faecium; test: Antibacterial activity against vancomycin-resistant Enterococcus faecium clinical isolate 27/16917 after overnight incubation by two-fold serial dilution method; details: isolate 27/1691
[7] = tested on: Enterococcus; test: Antibacterial activity against Enterococcus infected in Wistar albino rat assessed as reduction in cell count at 25 mg/kg, iv after 1 hr relative to control; set-up: scale not given: the % may be the effect or the level left
Procedure, shortened: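 Female Wistar albino rats, 40−45 days old, 125−150 g, 5 groups of 3. Enterococci were grown to log phase in MH broth, centrifuged at 1000g for 15 min, and diluted in PBS to 4 × 10^6 CFU/mL. Rats were inoculated i.v. and treated i.v. 1 h later with 12.5, 25 or 37.5 mg/kg peptide, PBS vehicle, or linezolid 25 mg/kg. Tail-vein blood taken 1 h post-treatment was plated on blood agar, incubated overnight at 37 °C, and colonies counted.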

[8] = tested on: Enterococcus faecium; test: Antibacterial activity against vancomycin-resistant Enterococcus faecium clinical isolate 14643 after overnight incubation by two-fold serial dilution method
[9] = tested on: Enterococcus faecium; test: Antibacterial activity against vancomycin-resistant Enterococcus faecium clinical isolate 31386 after overnight incubation by two-fold serial dilution method
[10] = tested on: Enterococcus faecium; test: Antibacterial activity against vancomycin-resistant Enterococcus faecium clinical isolate 23/240 after overnight incubation by two-fold serial dilution method
[11] = tested on: Enterococcus faecium; test: Antibacterial activity against vancomycin-resistant Enterococcus faecium clinical isolate 12/266 after overnight incubation by two-fold serial dilution method
[12] = tested on: Enterococcus faecium; test: Antibacterial activity against vancomycin-resistant Enterococcus faecium clinical isolate 6/22 after overnight incubation by two-fold serial dilution method
[13] = tested on: Enterococcus faecium; test: Antibacterial activity against vancomycin-resistant Enterococcus faecium clinical isolate 29/203 after overnight incubation by two-fold serial dilution method
[14] = tested on: Enterococcus faecium; test: Antibacterial activity against vancomycin-resistant Enterococcus faecium clinical isolate 18906 after overnight incubation by two-fold serial dilution method
[15] = tested on: Enterococcus faecium; test: Antibacterial activity against vancomycin-resistant Enterococcus faecium clinical isolate 5396 after overnight incubation by two-fold serial dilution method
[16] = tested on: Enterococcus faecium; test: Antibacterial activity against vancomycin-resistant Enterococcus faecium clinical isolate 5484 after overnight incubation by two-fold serial dilution method
[17] = tested on: Enterococcus faecium; test: Antibacterial activity against vancomycin-resistant Enterococcus faecium clinical isolate 10177 after overnight incubation by two-fold serial dilution method
[18] = tested on: Enterococcus faecium; test: Antibacterial activity against vancomycin-resistant Enterococcus faecium clinical isolate 7/27 after overnight incubation by two-fold serial dilution method
[19] = tested on: Enterococcus faecium; test: Antibacterial activity against vancomycin-resistant Enterococcus faecium clinical isolate 16115 after overnight incubation by two-fold serial dilution method
[20] = tested on: Enterococcus faecium; test: Antibacterial activity against vancomycin-resistant Enterococcus faecium clinical isolate 12875 after overnight incubation by two-fold serial dilution method
[21] = tested on: Enterococcus faecium; test: Antibacterial activity against vancomycin-resistant Enterococcus faecium clinical isolate 8/224 after overnight incubation by two-fold serial dilution method
[22] = tested on: Enterococcus faecium; test: Antibacterial activity against vancomycin-resistant Enterococcus faecium clinical isolate 3864 after overnight incubation by two-fold serial dilution method
[23] = tested on: Enterococcus faecium; test: Antibacterial activity against vancomycin-resistant Enterococcus faecium clinical isolate 151495 after overnight incubation by two-fold serial dilution method
[24] = tested on: Enterococcus faecium; test: Antibacterial activity against vancomycin-resistant Enterococcus faecium clinical isolate 147969 after overnight incubation by two-fold serial dilution method
[25] = tested on: Enterococcus faecium; test: Antibacterial activity against vancomycin-resistant Enterococcus faecium clinical isolate 28/211 after overnight incubation by two-fold serial dilution method
[26] = tested on: Enterococcus; test: Antibacterial activity against vancomycin-resistant Enterococcus ATCC 29212 after overnight incubation by two-fold serial dilution method
[27] = tested on: Enterococcus faecium; test: Antibacterial activity against vancomycin-resistant Enterococcus faecium clinical isolate 13246 after overnight incubation by two-fold serial dilution method
[28] = tested on: Enterococcus faecium; test: Antibacterial activity against vancomycin-resistant Enterococcus faecium clinical isolate 15/213 after overnight incubation by two-fold serial dilution method
[29] = tested on: Enterococcus faecium; test: Antibacterial activity against vancomycin-resistant Enterococcus faecium clinical isolate 31176 after overnight incubation by two-fold serial dilution method
[30] = tested on: Enterococcus faecalis; test: Antibacterial activity against vancomycin-resistant Enterococcus faecalis clinical isolate 6093 after overnight incubation by two-fold serial dilution method
[31] = tested on: Enterococcus faecalis; test: Antibacterial activity against vancomycin-resistant Enterococcus faecalis clinical isolate 22626 after overnight incubation by two-fold serial dilution method
[32] = tested on: Enterococcus faecalis; test: Antibacterial activity against vancomycin-resistant Enterococcus faecalis clinical isolate 27728 after overnight incubation by two-fold serial dilution method
[33] = tested on: Enterococcus faecalis; test: Antibacterial activity against vancomycin-resistant Enterococcus faecalis clinical isolate 22/203 after overnight incubation by two-fold serial dilution method
[34] = tested on: Enterococcus faecalis; test: Antibacterial activity against vancomycin-resistant Enterococcus faecalis clinical isolate 7077 after overnight incubation by two-fold serial dilution method
[35] = tested on: Enterococcus faecalis; test: Antibacterial activity against vancomycin-resistant Enterococcus faecalis clinical isolate 21/235 after overnight incubation by two-fold serial dilution method
[36] = tested on: Enterococcus faecalis; test: Antibacterial activity against vancomycin-resistant Enterococcus faecalis clinical isolate 387702 after overnight incubation by two-fold serial dilution method
[37] = tested on: Enterococcus faecalis; test: Antibacterial activity against vancomycin-resistant Enterococcus faecalis clinical isolate 5648 after overnight incubation by two-fold serial dilution method
[38] = tested on: Enterococcus faecalis; test: Antibacterial activity against vancomycin-resistant Enterococcus faecalis clinical isolate 5642 after overnight incubation by two-fold serial dilution method
[39] = tested on: Enterococcus faecalis; test: Antibacterial activity against vancomycin-resistant Enterococcus faecalis clinical isolate 5814 after overnight incubation by two-fold serial dilution method
[40] = tested on: Enterococcus faecalis; test: Antibacterial activity against vancomycin-resistant Enterococcus faecalis clinical isolate 7079 after overnight incubation by two-fold serial dilution method
[41] = tested on: Enterococcus faecalis; test: Antibacterial activity against vancomycin-resistant Enterococcus faecalis clinical isolate 7846 after overnight incubation by two-fold serial dilution method
[42] = tested on: Enterococcus faecalis; test: Antibacterial activity against vancomycin-resistant Enterococcus faecalis clinical isolate 7670 after overnight incubation by two-fold serial dilution method

## CC(=O)NC[C@H]1CN(c2ccc(N3CCOCC3)c(F)c2)C(=O)O1 [LINEZOLID]
[1]
  MIC: 2 µg/mL (≈ 5.93 µM)
[2]
  MIC: 1 µg/mL (≈ 2.96 µM)
[3]
  MIC: 2 µg/mL (≈ 5.93 µM)
[4]
  MIC: 1 µg/mL (≈ 2.96 µM)
[5]
  MIC: 1 µg/mL (≈ 2.96 µM)
[6]
  MIC: 1 µg/mL (≈ 2.96 µM)
[7]
  Activity: 93.8%
[8]
  MIC: 2 µg/mL (≈ 5.93 µM)
[9]
  MIC: 2 µg/mL (≈ 5.93 µM)
[10]
  MIC: 1 µg/mL (≈ 2.96 µM)
[11]
  MIC: 2 µg/mL (≈ 5.93 µM)
[12]
  MIC: 1 µg/mL (≈ 2.96 µM)
[13]
  MIC: 1 µg/mL (≈ 2.96 µM)
[14]
  MIC: 2 µg/mL (≈ 5.93 µM)
[15]
  MIC: 1 µg/mL (≈ 2.96 µM)
[16]
  MIC: 1 µg/mL (≈ 2.96 µM)
[17]
  MIC: 1 µg/mL (≈ 2.96 µM)
[18]
  MIC: 2 µg/mL (≈ 5.93 µM)
[19]
  MIC: 1 µg/mL (≈ 2.96 µM)
[20]
  MIC: 1 µg/mL (≈ 2.96 µM)
[21]
  MIC: 1 µg/mL (≈ 2.96 µM)
[22]
  MIC: 2 µg/mL (≈ 5.93 µM)
[23]
  MIC: 1 µg/mL (≈ 2.96 µM)
[24]
  MIC: 1 µg/mL (≈ 2.96 µM)
[25]
  MIC: 2 µg/mL (≈ 5.93 µM)
[26]
  MIC: 1 µg/mL (≈ 2.96 µM)
[27]
  MIC: 2 µg/mL (≈ 5.93 µM)
[28]
  MIC: 1 µg/mL (≈ 2.96 µM)
[29]
  MIC: 1 µg/mL (≈ 2.96 µM)

## H-RWRLLLLLKRH-OH
[1]
  MIC: 25 µg/mL
[2]
  MIC: 25 µg/mL
[3]
  MIC: 25 µg/mL
[30]
  MIC: 25 µg/mL
[31]
  MIC: 25 µg/mL
[4]
  MIC: 25 µg/mL
[32]
  MIC: 25 µg/mL
[5]
  MIC: 25 µg/mL
[6]
  MIC: 25 µg/mL
[8]
  MIC: 25 µg/mL
[9]
  MIC: 25 µg/mL
[33]
  MIC: 25 µg/mL
[10]
  MIC: 25 µg/mL
[11]
  MIC: 25 µg/mL
[12]
  MIC: 25 µg/mL
[13]
  MIC: 25 µg/mL
[34]
  MIC: 25 µg/mL
[14]
  MIC: 25 µg/mL
[35]
  MIC: 25 µg/mL
[15]
  MIC: 25 µg/mL
[16]
  MIC: 25 µg/mL
[17]
  MIC: 25 µg/mL
[18]
  MIC: 25 µg/mL
[19]
  MIC: 25 µg/mL
[36]
  MIC: 25 µg/mL
[37]
  MIC: 25 µg/mL
[38]
  MIC: 25 µg/mL
[39]
  MIC: 25 µg/mL
[20]
  MIC: 25 µg/mL
[40]
  MIC: 25 µg/mL
[21]
  MIC: 25 µg/mL
[22]
  MIC: 25 µg/mL
[41]
  MIC: 25 µg/mL
[23]
  MIC: 25 µg/mL
[42]
  MIC: 25 µg/mL
[24]
  MIC: 25 µg/mL
[25]
  MIC: 25 µg/mL
[26]
  MIC: 25 µg/mL
[27]
  MIC: 25 µg/mL
[28]
  MIC: 25 µg/mL
[29]
  MIC: 25 µg/mL

## H-RWRLLLLKKF-OH
[1]
  MIC: 25 µg/mL
[2]
  MIC: 25 µg/mL
[3]
  MIC: 25 µg/mL
[30]
  MIC: 25 µg/mL
[31]
  MIC: 25 µg/mL
[4]
  MIC: 25 µg/mL
[32]
  MIC: 25 µg/mL
[5]
  MIC: 25 µg/mL
[6]
  MIC: 25 µg/mL
[8]
  MIC: 25 µg/mL
[9]
  MIC: 25 µg/mL
[33]
  MIC: 25 µg/mL
[10]
  MIC: 25 µg/mL
[11]
  MIC: 25 µg/mL
[12]
  MIC: 25 µg/mL
[13]
  MIC: 25 µg/mL
[34]
  MIC: 25 µg/mL
[14]
  MIC: 25 µg/mL
[35]
  MIC: 25 µg/mL
[15]
  MIC: 25 µg/mL
[16]
  MIC: 25 µg/mL
[17]
  MIC: 25 µg/mL
[18]
  MIC: 25 µg/mL
[19]
  MIC: 25 µg/mL
[36]
  MIC: 25 µg/mL
[37]
  MIC: 25 µg/mL
[38]
  MIC: 25 µg/mL
[39]
  MIC: 25 µg/mL
[20]
  MIC: 25 µg/mL
[40]
  MIC: 25 µg/mL
[21]
  MIC: 25 µg/mL
[22]
  MIC: 25 µg/mL
[41]
  MIC: 25 µg/mL
[23]
  MIC: 25 µg/mL
[42]
  MIC: 25 µg/mL
[24]
  MIC: 25 µg/mL
[25]
  MIC: 25 µg/mL
[26]
  MIC: 25 µg/mL
[27]
  MIC: 25 µg/mL
[28]
  MIC: 25 µg/mL
[29]
  MIC: 25 µg/mL

## CN[C@H](CC(C)C)C(=O)N[C@H]1C(=O)N[C@@H](CC(N)=O)C(=O)N[C@H]2C(=O)N[C@H]3C(=O)N[C@H](C(=O)N[C@H](C(=O)O)c4cc(O)cc(O)c4-c4cc3ccc4O)[C@H](O)c3ccc(c(Cl)c3)Oc3cc2cc(c3O[C@@H]2O[C@H](CO)[C@@H](O)[C@H](O)[C@H]2O[C@H]2C[C@](C)(N)[C@H](O)[C@H](C)O2)Oc2ccc(cc2Cl)[C@H]1O [VANCOMYCIN]
[1]
  MIC: 64 µg/mL (≈ 44.2 µM)
[2]
  MIC: 64 µg/mL (≈ 44.2 µM)
[3]
  MIC: 64 µg/mL (≈ 44.2 µM)
[6]
  MIC: 64 µg/mL (≈ 44.2 µM)
[9]
  MIC: 64 µg/mL (≈ 44.2 µM)
[10]
  MIC: 64 µg/mL (≈ 44.2 µM)
[12]
  MIC: 64 µg/mL (≈ 44.2 µM)
[14]
  MIC: 64 µg/mL (≈ 44.2 µM)
[15]
  MIC: 64 µg/mL (≈ 44.2 µM)
[16]
  MIC: 64 µg/mL (≈ 44.2 µM)
[17]
  MIC: 64 µg/mL (≈ 44.2 µM)
[20]
  MIC: 64 µg/mL (≈ 44.2 µM)
[21]
  MIC: 64 µg/mL (≈ 44.2 µM)
[22]
  MIC: 64 µg/mL (≈ 44.2 µM)
[24]
  MIC: 64 µg/mL (≈ 44.2 µM)
[25]
  MIC: 64 µg/mL (≈ 44.2 µM)
[26]
  MIC: 2 µg/mL (≈ 1.38 µM)
[29]
  MIC: 64 µg/mL (≈ 44.2 µM)
